According to ChEMBL document CHEMBL2029271, “Design and synthesis of cannabinoid receptor 1 antagonists for peripheral selectivity” (J Med Chem, 2012):
pKi: −log10 of the molar value.

How the values were obtained:
Homo sapiens = species: Homo sapiens; test: Selectivity ratio of Ki for CB2 receptor to Ki for human CB1 receptor
MDCK = test: Permeability from apical to basal side of MDCK cells expressing human mdr1 gene; type: ADME, cell-based, Canis lupus familiaris; details: dog
How it was run: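 MDCK-mdr1 cells grown 4 days to confluence on Transwell-type filters in DMEM/F12 with 10% FBS and antibiotics. Compound added apically at 3.16 μM in HBSS with 25 mM D-glucose, HEPES-buffered to pH 7.4; 1 hr at 37°C. Apical and basal samples collected and analysed by LC-MS/MS (MRM).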

[1] = Metabolic stability in human hepatic S9 fraction assessed as compound remaining at 10 uM after 120 mins; type: ADME, Liver; details: s9, 2 h
How it was run: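 Human hepatic S9 (1 mg/ml) with 10 μM final compound in 50 mM potassium phosphate pH 7.4, 3 mM MgCl2, NADPH regenerating system (NADP 1 mM, glucose-6-phosphate 5 mM, G6PDH 1 unit/ml). Triplicates sampled at 0, 15, 30, 60, 120 min; stopped with 3 volumes acetonitrile; LC-MS/MS (MRM) against matrix standard curves; % parent remaining at 120 min.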

Plasma [2] = test: Metabolic stability in human plasma assessed as compound remaining at 10 uM preincubated for 5 mins measured after 60 mins; type: ADME, cell-free; details: 1 h
How it was run: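 Human plasma, 1 ml per sample at 37°C, 5 min pre-incubation, then compound at 10 μM final, sampled at 0, 30 and 60 min. Reactions stopped with acetonitrile; LC-MS/MS (MRM) quantitation with standards in blank matrix; % parent remaining at 60 min.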

Cannabinoid receptor 1 [3] = target: T1, Cannabinoid receptor 1 (Homo sapiens, UniProt P21554); details: CHO-K1
Cannabinoid receptor 1 [4] = target: T1, Cannabinoid receptor 1; test: biochemical; type: cell-based, CHO-K1
Cannabinoid receptor 2 = Cannabinoid receptor 2 (Homo sapiens, UniProt P34972); test: Displacement of [3H]CP55940 from CB2 receptor expressed in CHO-K1 cells; type: cell-based
Plasma [5] = test: (§1) Plasma concentration in Sprague-Dawley rat at 10 mg/kg, po after 30 mins; type: ADME, organism-based; design: dose 10 mg/kg, route oral; details: in vivo, 0.5 h, BLD = below limit of detection
How it was run: (§2)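 Orally dosed male Sprague Dawley rats (7–8 weeks; 10 mg/kg in corn oil) sampled by tail vein at 30 minutes. Plasma acetonitrile-precipitated with reserpine internal standard; supernatant injected undiluted for LC-MS/MS, with standards in blank plasma.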

[6] = Plasma concentration in Sprague-Dawley rat at 10 mg/kg, po after 60 mins; type: ADME, organism-based; design: dose 10 mg/kg, route oral
How it was run: (§3)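 Male Sprague Dawley rats, 7–8 weeks old, dosed 10 mg/kg orally (corn oil) or ip (1:1:18 ethanol:cremophor:saline). Plasma collected 1 hour post-dose, acetonitrile-precipitated with reserpine internal standard, supernatant diluted in 50:50 methanol:water, quantified by LC-MS/MS against standards in blank plasma.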

[7] = Plasma concentration in Sprague-Dawley rat at 10 mg/kg, ip after 60 mins; type: ADME, organism-based; design: dose 10 mg/kg, route intraperitoneal; how it was run: as §3
Brain = test: (§4) Drug uptake in Sprague-Dawley rat brain at 10 mg/kg, po after 60 mins; type: ADME, organism-based; design: dose 10 mg/kg, route oral; details: in vivo, 1 h, BLD = below limit of detection
How it was run: (§5)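 Male Sprague Dawley rats, 7–8 weeks old, given 10 mg/kg orally (corn oil) or ip (1:1:18 ethanol:cremophor:saline). Brain taken 1 hour post-dose; left lobe homogenized in 50:50 ethanol:water, protein-precipitated with acetonitrile plus reserpine internal standard, analysed by LC-MS/MS against standards in blank brain homogenate.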

[8] = Drug uptake in Sprague-Dawley rat brain at 10 mg/kg, ip after 60 mins; type: ADME, organism-based; design: dose 10 mg/kg, route intraperitoneal; details: read-out: Drug uptake; how it was run: as §5
Nucleic Acid [9] = test: Ratio of drug level in brain to plasma in Sprague-Dawley rat at 10 mg/kg, ip after 60 mins; type: ADME, organism-based; design: dose 10 mg/kg, route intraperitoneal; details: 1 h
How it was run: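 Male Sprague Dawley rats, 7–8 weeks, given 10 mg/kg ip in 1:1:18 ethanol:cremophor:saline; plasma and brain taken at 1 h. Plasma and left-lobe brain homogenate (50:50 ethanol:water) protein-precipitated with acetonitrile, reserpine internal standard; LC-MS/MS MRM vs standards in blank matrices; brain:plasma concentration ratio.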

[10] = as §1; type: ADME, organism-based; design: dose 10 mg/kg, route oral; details: Sprague-Dawley, plasma; how it was run: as §2
Cannabinoid receptor 1 [11] = target: T1, Cannabinoid receptor 1; test: biochemical
[12] = as §4; type: ADME, organism-based; design: dose 10 mg/kg, route oral; details: Sprague-Dawley, brain, read-out: Drug uptake; how it was run: as §5
Nucleic Acid [13] = test: Ratio of drug level in brain to plasma in Sprague-Dawley rat at 10 mg/kg, po after 60 mins; type: ADME, organism-based; design: dose 10 mg/kg, route oral; details: 1 h
How it was run: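 Male Sprague Dawley rats, 7–8 weeks, dosed orally at 10 mg/kg in corn oil; plasma and brain collected 1 h post-dose (tail-vein blood also at 30 min). Acetonitrile precipitation with reserpine internal standard, brain left lobe homogenized in 50:50 ethanol:water; LC-MS/MS MRM with blank-matrix standards; brain:plasma concentration ratio.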
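For Ke in this document: antagonism measured as blockade of CP55940-evoked intracellular Ca2+ rise, read fluorometrically, in cells additionally carrying Galphaq16.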

Cannabinoid receptor 2, sequence (P34972 whole entry): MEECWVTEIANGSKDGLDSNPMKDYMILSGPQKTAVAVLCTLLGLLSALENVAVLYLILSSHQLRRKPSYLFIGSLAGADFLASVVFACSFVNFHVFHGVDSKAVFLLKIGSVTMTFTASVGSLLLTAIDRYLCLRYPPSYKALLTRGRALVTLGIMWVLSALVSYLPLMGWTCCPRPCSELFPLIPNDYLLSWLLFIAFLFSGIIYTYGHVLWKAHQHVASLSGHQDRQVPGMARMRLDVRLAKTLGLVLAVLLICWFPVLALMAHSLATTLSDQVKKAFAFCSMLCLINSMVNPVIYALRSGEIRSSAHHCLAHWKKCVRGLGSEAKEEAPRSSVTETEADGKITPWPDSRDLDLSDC
T1 sequence (P21554 whole entry): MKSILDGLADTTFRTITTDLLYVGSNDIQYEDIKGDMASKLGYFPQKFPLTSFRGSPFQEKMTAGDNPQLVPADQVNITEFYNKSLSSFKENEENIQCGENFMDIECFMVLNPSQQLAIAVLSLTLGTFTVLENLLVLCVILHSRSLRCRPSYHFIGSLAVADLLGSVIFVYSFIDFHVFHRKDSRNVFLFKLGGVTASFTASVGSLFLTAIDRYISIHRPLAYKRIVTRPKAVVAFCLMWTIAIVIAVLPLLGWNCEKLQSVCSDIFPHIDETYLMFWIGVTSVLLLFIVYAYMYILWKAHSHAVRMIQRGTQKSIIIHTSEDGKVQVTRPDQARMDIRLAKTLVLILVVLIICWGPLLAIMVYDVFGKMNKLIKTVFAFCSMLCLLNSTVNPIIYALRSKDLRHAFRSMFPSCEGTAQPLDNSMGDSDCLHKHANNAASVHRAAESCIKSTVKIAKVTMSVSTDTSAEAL

Row | Structure (SMILES) | Ratio Ki (Homo sapiens) | permeability (MDCK) | Stability [1] | Stability (Plasma [2]) | Ke (Cannabinoid receptor 1 [3]) | pKi (Cannabinoid receptor 1 [4]) | pKi (Cannabinoid receptor 2) | Cp (Plasma [5]) | concentration at 1 h [6] | concentration at 1 h [7] | Drug uptake (Brain) | concentration at 1 h [8] | BPR (Nucleic Acid [9]) | concentration at 0.5 h [10] | pKi (Cannabinoid receptor 1 [11]) | concentration at 1 h [12] | BPR (Nucleic Acid [13])
1 | Cc1c(C(=O)N2CCC(NC(=O)OC(C)(C)C)(c3ccccc3)CC2)nn(-c2ccc(Cl)cc2Cl)c1-c1ccc(Cl)cc1 | 49.9 | < 1% | 88% | > 90% | 20.2 nM |  |  |  |  |  |  |  |  |  |  |  | 
2 | Cc1c(C(=O)NC2CCN(C(=O)OC(C)(C)C)CC2)nn(-c2ccc(Cl)cc2Cl)c1-c1ccc(Cl)cc1 | 878 | < 1% | > 90% | > 90% | 4.7 nM | 8.54 | 5.60 | BLD | 13.2 ng/mL | 197 ng/mL | BLD | 4.2 ng/mL | 0.0214 |  |  |  | 
3 | Cc1c(C(=O)N2CCC(NC(=O)NCc3ccccc3)(c3ccccc3)CC2)nn(-c2ccc(Cl)cc2Cl)c1-c1ccc(Cl)cc1 | 398 | < 1% | 18% | 82% | 2.1 nM | 7.37 | 4.77 |  |  |  |  |  |  |  |  |  | 
4 | Cc1c(C(=O)N2CCC(NC(=O)NC(C)(C)C)(c3ccccc3)CC2)nn(-c2ccc(Cl)cc2Cl)c1-c1ccc(Cl)cc1 | 425 | < 1% | 88% | > 90% | 2.4 nM |  | 4.70 |  | 10.3 ng/mL | 386 ng/mL | BLD | 12.4 ng/mL | 0.032 | 3.72 ng/mL |  |  | 
5 | Cc1c(C(=O)N2CCC(C(N)=O)(c3ccccc3)CC2)nn(-c2ccc(Cl)cc2Cl)c1-c1ccc(Cl)cc1 | 1600 | 8% |  |  | 0.4 nM |  |  |  |  |  |  |  |  |  | 9.40 |  | 
6 | Cc1c(C(=O)NC2CCN(C(=O)NC(C)(C)C)CC2)nn(-c2ccc(Cl)cc2Cl)c1-c1ccc(Cl)cc1 | 228 | < 1% |  | 71% | 78 nM | 7.83 | 5.48 |  | 28 ng/mL | 67.4 ng/mL |  | 25.5 ng/mL | 0.379 | 5.08 ng/mL |  | 4.46 ng/mL | 0.16
